Reference: ChEMBL document CHEMBL3044709, “Antimicrobial furostanol saponins from the seeds of Capsicum annuum L. var. acuminatum” (2002)
In brackets after ≈: the same amount, converted by molar mass.

Key:
Assay type in all cases: functional
Bacillus subtilis = assay: Antimicrobial activity against Bacillus subtilis DSM 345 after 48 hr by agar dilution method; details: DSM 345, 48 h
Outline: (§1)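 Agar dilution on standard plate count agar: 0.5 mL of a 2-fold serial dilution of sample mixed into 9.5 mL medium, poured into Petri dishes, organism streaked on the surface. Incubated at 28 °C (36 and 48 h). MIC is the lowest tested concentration with no visible growth.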

Escherichia coli [1] = assay: Antimicrobial activity against Escherichia coli DSM 682 after 48 hr by agar dilution method; details: DSM 682, 48 h; outline: as §1
Micrococcus luteus = assay: Antimicrobial activity against Micrococcus luteus DSM 348 after 48 hr by agar dilution method; details: DSM 348, 48 h; outline: as §1
Bacillus cereus = assay: Antimicrobial activity against Bacillus cereus DSM 345 after 48 hr by agar dilution method; details: DSM 345, 48 h; outline: as §1
Rhizopus arrhizus = assay: Antimicrobial activity against Rhizopus oryzae ATCC 56536 after 48 hr by agar dilution method; details: ATCC 56536, 48 h
Outline: (§2)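 Fungi tested by agar dilution in malt agar. Serial 2-fold sample dilutions (0.5 mL) were mixed with 9.5 mL medium and plated, then streaked with the organism. Incubation at 28 °C for 36 and 48 h. MIC is the lowest tested concentration without growth.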

[2] = tested on: Lactiplantibacillus plantarum; assay: Antimicrobial activity against Lactobacillus plantarum DSM 20174 after 48 hr by agar dilution method; details: DSM 20174, 48 h; outline: as §1
[3] = tested on: Lacticaseibacillus rhamnosus; assay: Antimicrobial activity against Lactobacillus rhamnosus DSM 20021 after 48 hr by agar dilution method; details: DSM 20021, 48 h; outline: as §1
Lacticaseibacillus casei = assay: Antimicrobial activity against Lactobacillus casei DSM 20011 after 48 hr by agar dilution method; details: DSM 20011, 48 h; outline: as §1
Escherichia coli [4] = assay: Antimicrobial activity against Escherichia coli ATCC 35346 after 48 hr by agar dilution method; details: ATCC 35346, 48 h; outline: as §1
Setophoma terrestris = assay: Antimicrobial activity against Setophoma terrestris ATCC 11321 after 48 hr by agar dilution method; details: ATCC 11321, 48 h; outline: as §2
[5] = tested on: Staphylococcus epidermidis; assay: Antimicrobial activity against Staphylococcus epidermidis DSM 1798 after 48 hr by agar dilution method; details: DSM 1798, 48 h; outline: as §1
Stutzerimonas stutzeri = assay: Antimicrobial activity against Pseudomonas stutzeri ATCC 962 after 48 hr by agar dilution method; details: ATCC 962, 48 h; outline: as §1
Bacillus licheniformis = assay: Antimicrobial activity against Bacillus licheniformis DSM 13=ATCC 14580 after 48 hr by agar dilution method; details: DSM 13 = ATCC 14580, 48 h; outline: as §1
[6] = tested on: Limosilactobacillus fermentum; assay: Antimicrobial activity against Lactobacillus fermentum DSM 20052 after 48 hr by agar dilution method; details: DSM 20052, 48 h; outline: as §1
Pseudomonas aeruginosa = assay: Antimicrobial activity against Pseudomonas aeruginosa DSM 1117 after 48 hr by agar dilution method; details: DSM 1117, 48 h; outline: as §1
Penicillium expansum = assay: Antimicrobial activity against Penicillium expansum ATCC 7861 after 48 hr by agar dilution method; details: ATCC 7861, 48 h; outline: as §2
Trichoderma viride = assay: Antimicrobial activity against Hypocrea rufa ATCC 28020 after 48 hr by agar dilution method; details: ATCC 28020, 48 h; outline: as §2
Enterococcus faecalis = assay: Antimicrobial activity against Enterococcus faecalis DSM 2570 after 48 hr by agar dilution method; details: DSM 2570, 48 h; outline: as §1
Staphylococcus aureus = assay: Antimicrobial activity against Staphylococcus aureus subsp. aureus DSM 346 after 48 hr by agar dilution method; details: DSM 346, 48 h; outline: as §1

MIC (Bacillus subtilis) [µg/mL] | MIC (Escherichia coli [1]) [µg/mL] | MIC (Micrococcus luteus) [µg/mL] | MIC (Bacillus cereus) [µg/mL] | MIC (Rhizopus arrhizus) [µg/mL] | MIC [3] [µg/mL] | MIC (Lacticaseibacillus casei) [µg/mL] | MIC (Escherichia coli [4]) [µg/mL] | MIC (Setophoma terrestris) [µg/mL] | MIC [5] [µg/mL] | MIC (Stutzerimonas stutzeri) [µg/mL] | MIC (Bacillus licheniformis) [µg/mL] | MIC [6] [µg/mL] | MIC (Pseudomonas aeruginosa) [µg/mL] | MIC (Penicillium expansum) [µg/mL] | MIC (Trichoderma viride) [µg/mL] | MIC (Enterococcus faecalis) [µg/mL] | MIC (Staphylococcus aureus) [µg/mL] | Compound | MIC [2] [µg/mL]
> 1000 | 1000 (≈ 702 µM) | > 1000 | 1000 (≈ 702 µM) | 1000 (≈ 702 µM) | 1000 (≈ 702 µM) | 1000 (≈ 702 µM) | 1000 (≈ 702 µM) | 1000 (≈ 702 µM) | > 1000 | > 1000 | > 1000 | 1000 (≈ 702 µM) | > 1000 | 1000 (≈ 702 µM) | > 1000 | > 1000 | > 1000 | C[C@H](CCC1(O)O[C@H]2C[C@H]3[C@@H]4CC[C@H]5C[C@@H](O[C@@H]6O[C@H](CO)[C@H](O[C@@H]7O[C@H](CO)[C@@H](O)[C@H](O[C@@H]8O[C@H](CO)[C@@H](O)[C@H](O)[C@H]8O)[C@H]7O[C@@H]7O[C@H](CO)[C@@H](O)[C@H](O[C@@H]8O[C@H](CO)[C@@H](O)[C@H](O)[C@H]8O)[C@H]7O)[C@H](O)[C@H]6O)[C@H](O)C[C@]5(C)[C@H]4CC[C@]3(C)[C@H]2[C@@H]1C)CO[C@@H]1O[C@H](CO)[C@@H](O)[C@H](O)[C@H]1O (some centres not stated) [CAPSICOSIDE A] | 1000 (≈ 702 µM)
> 1000 | 1000 (≈ 726 µM) | > 1000 | 1000 (≈ 726 µM) | 1000 (≈ 726 µM) | 1000 (≈ 726 µM) | 1000 (≈ 726 µM) | 1000 (≈ 726 µM) | 1000 (≈ 726 µM) | > 1000 | > 1000 | > 1000 | 1000 (≈ 726 µM) | > 1000 | > 1000 | > 1000 | > 1000 | > 1000 | C[C@H](CCC1(O)O[C@H]2C[C@H]3[C@@H]4CC[C@H]5C[C@@H](O[C@@H]6O[C@H](CO)[C@H](O[C@@H]7O[C@H](CO)[C@@H](O)[C@H](O[C@@H]8OC[C@@H](O)[C@H](O)[C@H]8O)[C@H]7O[C@@H]7O[C@H](CO)[C@@H](O)[C@H](O[C@@H]8O[C@H](CO)[C@@H](O)[C@H](O)[C@H]8O)[C@H]7O)[C@H](O)[C@H]6O)CC[C@]5(C)[C@H]4CC[C@]3(C)[C@H]2[C@@H]1C)CO[C@@H]1O[C@H](CO)[C@@H](O)[C@H](O)[C@H]1O (some centres not stated) [CAPSICOSIDE D] | 1000 (≈ 726 µM)

Compound | MIC (Bacillus subtilis) [µg/mL] | MIC (Escherichia coli [1]) [µg/mL] | MIC (Micrococcus luteus) [µg/mL] | MIC (Bacillus cereus) [µg/mL] | MIC (Rhizopus arrhizus) [µg/mL] | MIC [3] [µg/mL] | MIC (Lacticaseibacillus casei) [µg/mL] | MIC (Escherichia coli [4]) [µg/mL] | MIC (Setophoma terrestris) [µg/mL] | MIC [5] [µg/mL] | MIC (Stutzerimonas stutzeri) [µg/mL] | MIC (Bacillus licheniformis) [µg/mL] | MIC [6] [µg/mL] | MIC (Pseudomonas aeruginosa) [µg/mL] | MIC (Penicillium expansum) [µg/mL] | MIC (Trichoderma viride) [µg/mL] | MIC (Enterococcus faecalis) [µg/mL] | MIC (Staphylococcus aureus) [µg/mL] | MIC [2] [µg/mL]
C[C@H](CCC1(O)O[C@H]2C[C@H]3[C@@H]4CC[C@H]5C[C@@H](O[C@@H]6O[C@H](CO)[C@H](O[C@@H]7O[C@H](CO)[C@@H](O)[C@H](O[C@@H]8OC[C@@H](O)[C@H](O)[C@H]8O)[C@H]7O[C@@H]7O[C@H](CO)[C@@H](O)[C@H](O)[C@H]7O)[C@H](O)[C@H]6O)CC[C@]5(C)[C@H]4CC[C@]3(C)[C@H]2[C@@H]1C)CO[C@@H]1O[C@H](CO)[C@@H](O)[C@H](O)[C@H]1O (some centres not stated) [TIMOSAPONIN I2] | > 1000 | 1000 (≈ 823 µM) | > 1000 | 1000 (≈ 823 µM) | 1000 (≈ 823 µM) | 1000 (≈ 823 µM) | 1000 (≈ 823 µM) | 1000 (≈ 823 µM) | 1000 (≈ 823 µM) | > 1000 | > 1000 | > 1000 | 1000 (≈ 823 µM) | > 1000 | > 1000 | > 1000 | > 1000 | > 1000 | 1000 (≈ 823 µM)
